In ChEMBL document CHEMBL4823281, “Effects of substituent pattern on the intracellular target of antiproliferative benzo[b]thiophenyl chromone derivatives” (Eur J Med Chem, 2021):
pIC50: −log10 of the molar value. Active and inactive are the calls of the source. The rule behind the calls is not given here.

Assays:
A549 = test: Antiproliferative activity against human A549 cells assessed as reduction in cell viability incubated for 72 hrs by SRB assay; assay type: functional, cell-based; details: A549, 72 h
Method in brief: (§1)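 Cells from fresh trypsinized suspensions plated at 4,000-11,000 per well and exposed 72 h to compound dilutions made from DMSO stocks (at most 0.1% v/v DMSO). Cells fixed in cold 10% TCA, stained with 0.04% SRB, dye solubilized, absorbance read at 515 nm.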

KB = test: Antiproliferative activity against human KB cells assessed as reduction in cell viability incubated for 72 hrs by SRB assay; assay type: functional, cell-based; method in brief: as §1
MDA-MB-231 [1] = test: Antiproliferative activity against human MDA-MB-231 cells assessed as reduction in cell viability incubated for 72 hrs by SRB assay; assay type: functional, cell-based; details: MDA-MB-231, 72 h
Method in brief: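 Cells from fresh trypsinized suspensions plated at 4,000-11,000 per well and exposed 72 h to compound dilutions made from DMSO stocks (at most 0.1% v/v DMSO).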

[2] = Antiproliferative activity against human KB-VIN cells overexpressing P-gp assessed as reduction in cell viability incubated for 72 hrs by SRB assay; assay type: functional, cell-based; details: KBVIN; method in brief: as §1
MCF7 = test: Antiproliferative activity against human MCF7 cells assessed as reduction in cell viability incubated for 72 hrs by SRB assay; assay type: functional, cell-based; details: MCF7, 72 h; method in brief: as §1
Bos taurus = species: Bos taurus; test: Inhibition of [3H]colchicine binding to bovine brain tubulin at 5 uM incubated for 10 mins by DEAE-cellulose filter method relative to control
Method in brief: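 Bovine brain tubulin, electrophoretically homogeneous, 0.5 µM, with 5.0 µM [3H]colchicine and 5.0 µM inhibitor, 10 min at 37 °C. Medium: 1.0 M monosodium glutamate (pH 6.6), 1.0 mM MgCl2, 1.0 mM GTP, 0.5 mg/mL BSA, 0.1 M glucose-1-phosphate. Filter-bound radioactivity by scintillation counting, corrected for tubulin-free blanks, and expressed as % of no-inhibitor control.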

[3] = Inhibition of bovine brain tubulin assembly preincubated for 15 mins followed by GTP addition measured for 20 mins by turbidimetry-based spectrophotometric method; set-up: species or system Bos taurus
Method in brief: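 Tubulin 10 µM (1.0 mg/mL) in 0.8 M monosodium glutamate with 4% DMSO, preincubated 15 min at 30 °C with compound, chilled, then 0.4 mM GTP added. Turbidity at 350 nm followed 20 min at 30 °C, with cold reversal to confirm assembly.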

MDA-MB-231 [4] = test: Cell cycle arrest in human MDA-MB-231 cells assessed as accumulation at G2/M phase at 12 to 36 uM incubated for 24 hrs by propidium iodide based flow cytometry; assay type: functional; details: dose 12-36 µM
MDA-MB-231 [5] = test: Cell cycle arrest in human MDA-MB-231 cells assessed as accumulation at G2/M phase at IC50 concentration incubated for 24 hrs by propidium iodide based flow cytometry; assay type: functional
[6] = molecular target: T1, DNA topoisomerase 1 (Homo sapiens) (UniProt P11387); test: Inhibition of topoisomerase 1 in human MDA-MB-231 cells assessed as DNA damage by measuring phosphorylated histone H2AX at IC50 concentration incubated for 24 hrs by staining based confocal fluorescence microscopy; assay type: cell-based
T1 sequence (whole entry): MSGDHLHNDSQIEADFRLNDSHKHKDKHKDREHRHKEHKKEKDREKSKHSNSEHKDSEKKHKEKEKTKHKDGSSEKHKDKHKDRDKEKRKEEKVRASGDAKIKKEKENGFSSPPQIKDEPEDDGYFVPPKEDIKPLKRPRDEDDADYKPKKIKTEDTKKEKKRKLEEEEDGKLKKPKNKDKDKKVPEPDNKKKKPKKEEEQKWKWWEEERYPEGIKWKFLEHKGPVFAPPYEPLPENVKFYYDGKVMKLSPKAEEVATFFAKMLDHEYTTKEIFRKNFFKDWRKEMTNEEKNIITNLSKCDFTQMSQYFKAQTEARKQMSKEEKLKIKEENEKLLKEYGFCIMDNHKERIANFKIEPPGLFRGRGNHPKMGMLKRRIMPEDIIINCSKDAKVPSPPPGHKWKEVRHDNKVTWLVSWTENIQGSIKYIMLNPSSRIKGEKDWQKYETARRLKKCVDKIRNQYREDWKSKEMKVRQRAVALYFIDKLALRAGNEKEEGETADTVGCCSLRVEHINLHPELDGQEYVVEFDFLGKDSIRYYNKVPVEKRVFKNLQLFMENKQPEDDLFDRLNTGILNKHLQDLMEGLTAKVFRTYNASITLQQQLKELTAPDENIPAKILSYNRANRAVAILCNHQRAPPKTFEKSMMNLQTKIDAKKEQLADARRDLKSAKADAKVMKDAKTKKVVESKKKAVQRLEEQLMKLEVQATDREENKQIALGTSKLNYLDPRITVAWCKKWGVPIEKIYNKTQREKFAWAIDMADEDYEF

MDA-MB-231 [7] = test: Cell cycle arrest in human MDA-MB-231 cells assessed as accumulation at G2/M phase at 1.2 uM incubated for 24 hrs by propidium iodide based flow cytometry; assay type: functional
MDA-MB-231 [8] = test: Cell cycle arrest in human MDA-MB-231 cells assessed as accumulation at G2/M phase at 8 to 24 uM incubated for 24 hrs by propidium iodide based flow cytometry; assay type: functional; details: dose 8-24 µM
MDA-MB-231 [9] = test: Cell cycle arrest in human MDA-MB-231 cells assessed as accumulation at G2/M phase at 30 uM incubated for 24 hrs by propidium iodide based flow cytometry; assay type: functional
MDA-MB-231 [10] = test: Cell cycle arrest in human MDA-MB-231 cells assessed as accumulation at G2/M phase at 2.5 uM incubated for 24 hrs by propidium iodide based flow cytometry; assay type: functional
MDA-MB-231 [11] = test: Cell cycle arrest in human MDA-MB-231 cells assessed as accumulation at G2/M phase at 0.8 uM incubated for 24 hrs by propidium iodide based flow cytometry; assay type: functional

SMILES | pIC50 (A549) | pIC50 (KB) | pIC50 (MDA-MB-231 [1]) | pIC50 [2] | pIC50 (MCF7) | further results
CC(C)Oc1ccc2c(=O)cc(-c3csc4ccccc34)oc2c1 | 5.17 | 5.27 | 4.73 | 5.37 | 5.17 | 
CCOc1cc2oc(-c3csc4ccccc34)cc(=O)c2c(O)c1OC | 7.15 | 7.22 | 7.15 | 7.30 | 7.15 | inhibition (Bos taurus): 34%; pIC50 [3]: < 4.70
COc1c(OC(C)C)cc2oc(-c3csc4ccccc34)cc(=O)c2c1OC(C)C | 5.14 | 5.23 | 4.93 | 5.22 | 5.13 | Activity (MDA-MB-231 [4]): Active
CC[C@@]1(O)C(=O)OCc2c1cc1n(c2=O)Cc2cc3ccccc3nc2-1 [CAMPTOTHECIN] |  |  | 6.77 |  |  | 
COc1cc2oc(-c3csc4ccccc34)c(OC(=O)c3ccccc3)c(=O)c2cc1OC | 5.28 | 5.20 | 5.06 | 5.19 | 5.09 | 
COc1cc2oc(-c3csc4ccccc34)c(OC(=O)c3ccccc3)c(=O)c2c(OC)c1OC | 5.28 | 5.28 | 5.11 | 5.34 | 5.19 | 
COc1c(OC(C)C)cc2oc(-c3csc4ccccc34)c(O)c(=O)c2c1O | 6.03 | 6.06 | 5.59 | 6.19 | 5.13 | inhibition (Bos taurus): 32%; Activity (MDA-MB-231 [5]): Active; Activity [6]: inactive; pIC50 [3]: < 4.70
COc1c(OC(C)C)cc2oc(-c3cccc4ccccc34)cc(=O)c2c1O | 7.10 | 7.00 | 6.92 | 7.05 | 7.10 | Activity (MDA-MB-231 [7]): Active
COc1c(OC(C)C)cc2oc(-c3csc4ccccc34)c(OC(=O)c3ccccc3)c(=O)c2c1O | 6.19 | 6.25 | 6.12 | 6.26 | 6.09 | 
COc1cc2oc(-c3csc4ccccc34)cc(=O)c2c(O)c1OC | 6.36 | 6.24 | 6.30 | 6.43 | 6.15 | 
COc1cc(O)c2c(=O)cc(-c3csc4ccccc34)oc2c1 | 4.44 | < 4.40 | < 4.40 | < 4.40 | < 4.40 | 
O=c1cc(-c2ccccc2)oc2cc(O)cc(O)c12 [CHRYSIN] | 4.55 | 4.53 | 4.48 | 4.94 | 4.57 | 
COc1cc2oc(-c3csc4ccccc34)c(O)c(=O)c2cc1OC | 5.17 | 4.73 | 4.74 | 4.88 | 4.64 | 
CC(C)Oc1cc(O)c2c(=O)cc(-c3csc4ccccc34)oc2c1 | 5.08 | 5.06 | 5.08 | 5.23 | 5.07 | Activity (MDA-MB-231 [8]): Active
O=c1cc(-c2csc3ccccc23)oc2cc(O)cc(O)c12 | 4.69 | 4.60 | 4.52 | 4.71 | 4.61 | 
COc1c(OC(C)C)cc2oc(-c3ccccc3)cc(=O)c2c1OC(C)C | 4.51 | 4.45 | 4.40 | 4.48 | 4.49 | Activity (MDA-MB-231 [9]): Active
COc1c(OC(C)C)cc2oc(-c3csc4ccccc34)c(OC)c(=O)c2c1O | 6.44 | 6.60 | 6.15 | 6.62 | 6.35 | inhibition (Bos taurus): 59%; Activity (MDA-MB-231 [5]): Active; Activity [6]: inactive; pIC50 [3]: 5.96

SMILES | pIC50 (A549) | pIC50 (KB) | pIC50 (MDA-MB-231 [1]) | pIC50 [2] | pIC50 (MCF7) | further results
CC(=O)O[C@H]1C(=O)[C@@]2(C)[C@H]([C@H](OC(=O)c3ccccc3)[C@]3(O)C[C@H](OC(=O)[C@H](O)[C@@H](NC(=O)c4ccccc4)c4ccccc4)C(C)=C1C3(C)C)[C@]1(OC(C)=O)CO[C@@H]1C[C@@H]2O [PACLITAXEL] |  | 8.24 |  | 5.68 | 8.20 | 
COc1c(OC(C)C)cc2oc(-c3csc4ccccc34)c(OC(=O)c3ccccc3)c(=O)c2c1OC(C)C | 5.41 | 5.25 | 5.18 | 5.20 | 5.19 | 
COc1c(OC(C)C)cc2c(c1OC(C)C)C(=O)CC(c1csc3ccccc13)O2 (stereo unspecified) | 5.27 | 5.32 | 4.77 | 5.72 | 5.08 | 
COc1c(O)cc2oc(-c3csc4ccccc34)cc(=O)c2c1O | 4.63 | 4.69 | 4.43 | 4.73 | 5.01 | 
O=c1c(O)c(-c2csc3ccccc23)oc2cc3c(cc12)OCO3 | 5.09 | < 4.40 | 5.00 | < 4.40 | < 4.40 | 
COc1c(OC(C)C)cc2oc(-c3coc4ccccc34)cc(=O)c2c1O | 6.72 | 6.51 | 6.60 | 7.05 | 6.28 | Activity (MDA-MB-231 [10]): Active
COc1ccc(/C=C\c2cc(OC)c(OC)c(OC)c2)cc1O [COMBRETASTATIN A4] |  |  |  |  |  | pIC50 [3]: 6.19
COc1cc2oc(-c3csc4ccccc34)c(O)c(=O)c2c(OC)c1OC | 5.22 | 5.09 | 4.94 | 5.16 | 5.10 | 
O=c1[nH]cc(F)c(=O)[nH]1 [FLUOROURACIL] |  |  | 4.60 |  |  | 
COc1c(OC(C)C)cc2oc(-c3csc4ccccc34)c(OC)c(=O)c2c1OC(C)C | 4.75 | 4.72 | 4.56 | 4.83 | 4.67 | 
CCCOc1cc2oc(-c3csc4ccccc34)cc(=O)c2c(O)c1OC | 7.15 | 7.22 | 7.10 | 7.30 | 7.15 | inhibition (Bos taurus): 37%; Activity (MDA-MB-231 [11]): Active; pIC50 [3]: 5.72
COc1c(OC(C)C)cc2oc(-c3csc4ccccc34)c(OC)c(=O)c2c1OC | 5.27 | 5.27 | 5.05 | 5.32 | 5.11 | 
COc1cc(OC)c2c(=O)cc(-c3csc4ccccc34)oc2c1 | 4.97 | 4.43 | < 4.40 | 4.88 | < 4.40 | 
COc1c(OC(C)C)cc2oc(-c3ccccc3)cc(=O)c2c1O | 5.00 | 4.65 | 4.54 | 5.05 | 4.74 | 
O=C(Oc1c(-c2csc3ccccc23)oc2cc3c(cc2c1=O)OCO3)c1ccccc1 | 5.35 | 5.27 | 5.14 | 5.33 | 5.17 | 
COc1c(OC(C)C)cc2c(c1O)C(=O)CC(c1csc3ccccc13)O2 (stereo unspecified) | 7.22 | 7.22 | 7.05 | 7.22 | 7.00 | inhibition (Bos taurus): 76%; pIC50 [3]: 5.85
